In the library only some 4.8% were active in any assay of this set; here they are far more common.
Efflux pump inh: antifungal efflux pump inhibition, Nile Red retention; S. cerevisiae Candida pump triplex; inhibition, % at 10 µM; 330,000 tested, 0.44% active; AID 485275;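 active = plate passing quality check with inhibition over a set limit, or well fluorescence over plate mean plus 4 SD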;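 note: Nile Red retained in pooled yeast measured as flow cytometry median fluorescence; 0% = buffer negative control and 100% = Enniatin B positive control; higher means more Nile Red kept so more efflux inhibition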
CSC inhib: cancer stem cell inhibition; 300,000 tested, 1.1% active; AID 2717; inhibition, % at 7.5 µM; cancer stem cell-like cells viability, luminescence; in the data active = inhibition above about 75%; tested in HMLE shEcad cells
Beta apoptosis: beta cell apoptosis inhibition | 300,000 tested, 0.8% active | AID 435005 | INS-1E cytokine-induced death, ATP luminescence, 48 h; percent of positive-control rescue, neutral wells zero | protection from apoptosis, % (test concentration not listed);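 active = Every replicate reaches about 75%, or at least half do and their mean reaches it too, limit read from the data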;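 note: 0% = cytokine-treated negative control wells and 100% = positive control rescue; higher means more ATP so stronger rescue from cytokine killing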
T cruzi repl: T. cruzi replication inhibition; T. cruzi beta-gal in NIH3T3, luminescence, 90 h; inhibition, % (concentration not given with the values); 300,000 tested, 1.4% active; AID 1885;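 active = mean inhibition across valid replicates above about 55%, limit read from the data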;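 note: signal also drops with host cell toxicity which is not excluded here; 0% = plate median of DMSO wells and 100% = zero luminescence signal; higher percent means less beta-gal luminescence so fewer parasites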
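System: NIH/3T3 fibroblasts plus reporter T. cruzi. Medium: DMEM plus 2% FBS. Probe or stimulus: 5000 reporter trypomastigotes per well. Compound: single 50 nL compound addition per well in DMSO. Incubation: co-culture of at least 90 h after 3 h attachment. Detection: GalScreen β-gal luminescence, detergent lysis, 60 min. Evaluation: parasite load inhibition, %.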
SUMO Mot1 rescue: inhibitors of SUMOylation pathway: yeast Mot1-301 growth rescue | S. cerevisiae Mot1-301 growth rescue, ATP luminescence, 38.5C; percent above DMSO median, 100 means doubled | 320,000 tested, 1% active | growth rescue, % at 18.8 µM;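 active = every valid replicate shows activation above 250% relative to neutral control wells; inactive = the rest, any valid replicate at or below 250%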;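 note: OY570 slx delta 5 strain wells were the positive control but not used for scaling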
WT yeast gro inh: growth inhibition of WT yeast, mitochondrial fusion screen; mitochondrial fusion phenotypic screen, WT strain; inhibition, % at 10 µM; 190,000 tested, 2.1% active; AID 1362; in the data active = inhibition above about 58%; tested in S. cerevisiae
Active calls of the source: *; ! = not active in a repeat.

Screening COc1ccc(-c2sc3ccc(N4CCOCC4)cc3c2C#Cc2ccsc2)cc1 returned Efflux pump inh 1, CSC inhib 70, Beta apoptosis 13 and SUMO Mot1 rescue -15.
Screening CC[n+]1ccc(/C=C2\Sc3ccccc3N2CCCS(=O)(=O)[O-])c2ccccc21 returned Efflux pump inh 0, CSC inhib -1, Beta apoptosis -4, T cruzi repl 3, SUMO Mot1 rescue -3 and WT yeast gro inh 9.
For CCc1nn(C(C)C(=O)N2CCN(Cc3ccccc3)CC2)c(=O)c2cc3occc3n12 (configuration not stated) the results were Efflux pump inh 0, CSC inhib 1, Beta apoptosis -2, SUMO Mot1 rescue -3 and WT yeast gro inh 58*.
`Cc1ccc(NC(=O)CSC2=NN3CCCC(=O)N=C3S2)cc1Cl` gave Efflux pump inh 0, Beta apoptosis -5, T cruzi repl -2 and SUMO Mot1 rescue 4.
`CC1(C)NC(=O)N(CCCC(=O)Nc2ccc(C(F)(F)F)cc2)C1=O` gave Efflux pump inh 0.
CCOC(=O)c1cnn(C)c1NC(=O)c1ccc([N+](=O)[O-])cc1 was read as Efflux pump inh 0, CSC inhib -20, T cruzi repl -3 and SUMO Mot1 rescue -17.
Screening COc1ccc(CCNC(=O)C2CCCN(S(=O)(=O)c3ccc(F)cc3)C2)cc1OC (configuration not stated) returned Efflux pump inh 0, CSC inhib -3, Beta apoptosis -5, T cruzi repl -1 and SUMO Mot1 rescue -21.
For COc1cc(-c2nc(-c3ccc(NC(=O)c4ccc(Br)o4)cc3)no2)cc(OC)c1OC the results were Efflux pump inh 0, CSC inhib 77*, Beta apoptosis 58, T cruzi repl -4, SUMO Mot1 rescue -9 and WT yeast gro inh 6.
Screening Cc1cccc(CNc2ccc(S(=O)(=O)N3CCCCC3)cc2)c1 returned Efflux pump inh 0, Beta apoptosis 101* and SUMO Mot1 rescue -12.
For Cc1nc2cc(NC(=O)Nc3cccc4ccccc34)ccc2n1C the results were Efflux pump inh 0, CSC inhib -2, Beta apoptosis -2, T cruzi repl 8, SUMO Mot1 rescue 10 and WT yeast gro inh -8.
COc1ccc(OC)c(C(C)NC(=O)C(C)n2cc([N+](=O)[O-])cn2)c1 (configuration not stated) was read as Efflux pump inh 0, CSC inhib -2, Beta apoptosis 0 and SUMO Mot1 rescue -2.
Screening COc1ccc(O)c(/C=C(\C#N)C(=O)Nc2ccccn2)c1 returned T cruzi repl -9.
CCOC(=O)C1CCCN(Cc2ccc(-c3ccccc3)cc2)C1 (configuration not stated) was read as Efflux pump inh 0, CSC inhib 10, Beta apoptosis 0, T cruzi repl 68* and SUMO Mot1 rescue 4.
O=S(=O)(c1ccc2c(c1)OCCO2)N1CCN(Cc2ccc3c(c2)OCO3)CC1 was read as Efflux pump inh 0, CSC inhib -4, Beta apoptosis -1, T cruzi repl 13, SUMO Mot1 rescue 6 and WT yeast gro inh 20.
`CCCCN(C)S(=O)(=O)c1ccc(C(=O)Nc2nnc(C3=COCCO3)o2)cc1` gave Efflux pump inh 0, CSC inhib 10, Beta apoptosis 0, T cruzi repl -19, SUMO Mot1 rescue 2 and WT yeast gro inh 10.
`Brc1ccc(C2C3=C(Nc4ncnn42)c2ccccc2OC3c2ccncc2)cc1` (configuration not stated) gave Efflux pump inh 0, CSC inhib 28, Beta apoptosis -1, T cruzi repl 60*, SUMO Mot1 rescue 29 and WT yeast gro inh 10.
CC1=C(C(=O)c2ccccc2)C(c2cn(-c3ccccc3)nc2-c2ccc(Cl)cc2)NC(=S)N1 (configuration not stated) was read as Efflux pump inh 0, CSC inhib -12, Beta apoptosis -1, T cruzi repl 60*, SUMO Mot1 rescue -11 and WT yeast gro inh 11.
Screening O=C(/C=C/c1cccc(Br)c1)N1CCN(c2cccc(C(F)(F)F)c2)CC1 returned Efflux pump inh 0, CSC inhib 32, Beta apoptosis -8, T cruzi repl 2, SUMO Mot1 rescue 9 and WT yeast gro inh 67*.
`Cc1ccc(-c2nn(C(C)(C)C)c3ncnc(NS(=O)(=O)c4ccc([N+](=O)[O-])cc4)c23)cc1` gave Efflux pump inh 0, CSC inhib -4, Beta apoptosis 19, T cruzi repl 56*, SUMO Mot1 rescue 18 and WT yeast gro inh 24.
Screening CCN1/C(=C\c2ccc3cc(C)ccc3[n+]2CC)Sc2cc(C)c(C)cc21 returned T cruzi repl 64* and WT yeast gro inh 88*.
For COc1ccc(CCNC(=O)C(NS(=O)(=O)c2ccc3c(c2)CCN3C(C)=O)C(C)C)cc1OC (configuration not stated) the results were Efflux pump inh 0, CSC inhib -12, Beta apoptosis -1, T cruzi repl -5, SUMO Mot1 rescue 49 and WT yeast gro inh -9.
Screening CCOc1ccc(-n2c(SCC(=O)Nc3ccc(C(=O)O)cc3)nc3ccccc3c2=O)cc1 returned Efflux pump inh -2, CSC inhib -7, Beta apoptosis 4, T cruzi repl -10 and SUMO Mot1 rescue 1.
`COc1cc(NCCCC(C)N)c2ncccc2c1` (configuration not stated) gave T cruzi repl 45 and WT yeast gro inh -18.
CCOc1ccc(NC(=O)Cn2sc3nc(C)cc(C)c3c2=O)cc1 was read as Efflux pump inh 0, CSC inhib 11, Beta apoptosis 4, T cruzi repl 50 and SUMO Mot1 rescue -18.
For Cc1nn(-c2ccccc2)c2nc(N)c(C#N)c(-c3ccc(C(C)(C)C)cc3)c12 the results were Efflux pump inh 0, CSC inhib 94*, Beta apoptosis 7, T cruzi repl 35 and SUMO Mot1 rescue 8.
For CC(C)c1nc(N2CCN(C(=O)c3ccco3)CC2)c2c3c(sc2n1)CCCC3 the results were Efflux pump inh 0, CSC inhib 24, Beta apoptosis 25, T cruzi repl 30, SUMO Mot1 rescue -1 and WT yeast gro inh 81*.
Screening CN(C)CCNC(=O)c1sc2nc(-c3ccccc3)cc(C(F)(F)F)c2c1N returned Efflux pump inh 0, CSC inhib 78*, Beta apoptosis 8, T cruzi repl 18 and SUMO Mot1 rescue 15.
`O/C(=C\c1nc2ccccc2nc1/C=C(\O)c1ccccc1)c1ccccc1` gave Efflux pump inh 0, CSC inhib 38, T cruzi repl -4, SUMO Mot1 rescue -5 and WT yeast gro inh 74*.
For O=C1/C(=C/c2cccnc2)SC(=NCc2ccccc2)N1Cc1ccccc1 the results were Efflux pump inh 0, Beta apoptosis -5, T cruzi repl 63*, SUMO Mot1 rescue -10 and WT yeast gro inh 20.
